Assays:
Mus musculus [1] = species: Mus musculus; assay: Anticataleptic activity for reversing the reserpine-induced catalepsy in mice.; type: functional
In short: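 Male CD-1 mice fasted 18 h, given reserpine 5 mg/kg i.p. 4 h before oral compound (1% tragacanth, 10 mL/kg; 100, 30, 10 mg/kg; groups of five).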

Mus musculus [2] = assay: Anti-oxotremorine activity (anticholinergic property) and reduction of salivation in mice at a dose of 30 mg/kg.; type: functional
In short: (§1)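 Male CD-1 mice, food-deprived 18 h, with water ad libitum except during observation. Groups of 10 received oral treatment in 1% tragacanth at 10 mL/kg. Test agents were dosed at 100, 30 or 10 mg/kg; the reference standard or vehicle was given instead where used. Oxotremorine 0.4 mg/kg i.p. followed 30 min later. Tremor and salivation were each scored 0-3 at 10, 20 and 30 min, reported as mean score ± SEM.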

[3] = Acute toxicity in mice (24 hours).; type: organism-based; settings: mouse, in vivo
Mus musculus [4] = assay: Anti-oxotremorine activity (anticholinergic property) and reduction of tremor in mice at a dose of 30 mg/kg.; type: functional; in short: as §1
Mus musculus [5] = assay: Anti-oxotremorine activity (anticholinergic property) and reduction of salivation in mice at a dose of 10 mg/kg.; type: functional
In short: (§2)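 Male CD-1 mice, food withheld 18 h, water ad libitum except during observation. Compound in 1% tragacanth given orally (10 mL/kg) to groups of 10 at 100, 30 or 10 mg/kg. Oxotremorine 0.4 mg/kg i.p. 30 min later. Salivation and tremor each scored 0-3 at 10, 20 and 30 min after oxotremorine. Mean score ±SEM.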

Mus musculus [6] = assay: Anti-oxotremorine activity (anticholinergic property) and reduction of tremor in mice at a dose of 10 mg/kg.; type: functional; in short: as §2
Mus musculus [7] = assay: Anti-oxotremorine activity (anticholinergic property) and reduction of salivation in mice at a dose of 100 mg/kg.; type: functional; in short: as §2
Mus musculus [8] = assay: Anti-oxotremorine activity (anticholinergic property) and reduction of tremor in mice at a dose of 100 mg/kg.; type: functional; in short: as §2
Mus musculus [9] = assay: Anti-oxotremorine activity (anticholinergic property) and reduction of salivation in mice at a dose of 3 mg/kg.; type: functional
Mus musculus [10] = assay: Anti-oxotremorine activity (anticholinergic property) and reduction of tremor in mice at a dose of 3 mg/kg.; type: functional

## CC12C3CC4C5C[C@H]([C@H](C53)[C@@H]1NCCc1ccccc1)[C@@H]42 (stereo not given in full)
Mus musculus [1]
  ED50: 150 mg/kg
Mus musculus [2]
  Mean score: 1.3
[3]
  LD50 at 24 h: > 1000 mg/kg
Mus musculus [4]
  Mean score: 1.3

## CC12C3CC4C5C[C@H]([C@H](C53)[C@@H]1NCc1ccccc1)[C@@H]42 (stereo not given in full)
Mus musculus [1]
  ED50: 34 mg/kg
Mus musculus [2]
  Mean score: 1.5
[3]
  LD50 at 24 h: > 1000 mg/kg
Mus musculus [4]
  Mean score: 1.5

## N[C@H]1[C@H]2C3C4C[C@H]2[C@H]2C4CC3C21c1ccccc1 (stereo not given in full)
Mus musculus [1]
  ED50: 16 mg/kg
Mus musculus [2]
  Mean score: 1.2
[3]
  LD50 at 24 h: 681 mg/kg
Mus musculus [4]
  Mean score: 1.6

## CCN[C@H]1[C@H]2C3C4C[C@H]2[C@H]2C4CC3C21c1ccccc1 (stereo not given in full)
Mus musculus [1]
  ED50: 14 mg/kg
Mus musculus [5]
  Mean score: 1
[3]
  LD50 at 24 h: 261 mg/kg
Mus musculus [6]
  Mean score: 1.3

## CCCCN[C@H]1[C@H]2C3C4C[C@H]2[C@H]2C4CC3C21C (stereo not given in full)
Mus musculus [1]
  ED50: 15 mg/kg
Mus musculus [5]
  Mean score: 1.2
[3]
  LD50 at 24 h: 150 mg/kg
Mus musculus [6]
  Mean score: 1.2

## NC12CC3CC(CC(C3)C1)C2 [AMANTADINE]
Mus musculus [1]
  ED50: 17 mg/kg
Mus musculus [7]
  Mean score: 1.1
Mus musculus [8]
  Mean score: 1.7

## CN1[C@@H]2CC[C@H]1C[C@@H](OC(=O)C(CO)c1ccccc1)C2 (stereo not given in full) [ATROPINE]
Mus musculus [9]
  Mean score: 0
Mus musculus [10]
  Mean score: 0.5
